Assays:
[1] = target: D(1A) dopamine receptor (Homo sapiens, UniProt P21728); test: Inhibition of dopamine D1 receptor (unknown origin)
[2] = target: T1, Toll-like receptor 8 (Homo sapiens) (UniProt Q9NR97); test: Agonist activity at human TLR8 expressed in HEK293 cells assessed as induction of receptor activation incubated for 6 hrs by NF-kappaB-luciferase reporter gene assay; format: cell-based
T1 sequence (whole entry): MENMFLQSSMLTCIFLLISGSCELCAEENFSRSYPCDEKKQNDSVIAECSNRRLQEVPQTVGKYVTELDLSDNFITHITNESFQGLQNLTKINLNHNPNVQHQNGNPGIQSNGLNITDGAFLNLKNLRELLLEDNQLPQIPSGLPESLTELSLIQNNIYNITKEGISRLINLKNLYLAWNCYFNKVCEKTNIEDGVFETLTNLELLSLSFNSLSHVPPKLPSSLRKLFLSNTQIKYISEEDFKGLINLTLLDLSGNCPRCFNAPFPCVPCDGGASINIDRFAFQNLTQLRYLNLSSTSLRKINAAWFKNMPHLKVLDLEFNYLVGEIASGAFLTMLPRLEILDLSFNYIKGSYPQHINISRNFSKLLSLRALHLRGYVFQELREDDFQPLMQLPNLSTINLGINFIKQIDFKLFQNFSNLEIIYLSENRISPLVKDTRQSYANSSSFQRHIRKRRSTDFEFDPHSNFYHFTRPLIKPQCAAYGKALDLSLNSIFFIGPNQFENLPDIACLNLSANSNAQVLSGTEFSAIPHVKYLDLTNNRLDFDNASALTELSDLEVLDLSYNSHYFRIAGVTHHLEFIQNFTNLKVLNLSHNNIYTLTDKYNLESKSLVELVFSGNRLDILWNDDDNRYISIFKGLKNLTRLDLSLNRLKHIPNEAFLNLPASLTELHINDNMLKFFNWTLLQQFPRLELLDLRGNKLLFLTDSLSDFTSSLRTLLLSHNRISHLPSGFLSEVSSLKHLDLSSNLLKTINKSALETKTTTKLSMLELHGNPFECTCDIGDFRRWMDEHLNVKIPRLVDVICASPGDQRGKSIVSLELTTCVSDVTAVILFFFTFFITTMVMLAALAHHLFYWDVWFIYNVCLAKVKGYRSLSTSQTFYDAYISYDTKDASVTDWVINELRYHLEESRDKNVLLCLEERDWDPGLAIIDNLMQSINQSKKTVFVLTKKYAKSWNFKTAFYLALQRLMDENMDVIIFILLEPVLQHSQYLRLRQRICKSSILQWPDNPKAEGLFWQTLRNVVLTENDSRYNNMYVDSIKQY

[3] = target: 5-hydroxytryptamine receptor 2A (Homo sapiens, UniProt P28223); test: Inhibition of 5-HT2A receptor (unknown origin)
Chain of 5-hydroxytryptamine receptor 2A (P28223 whole entry): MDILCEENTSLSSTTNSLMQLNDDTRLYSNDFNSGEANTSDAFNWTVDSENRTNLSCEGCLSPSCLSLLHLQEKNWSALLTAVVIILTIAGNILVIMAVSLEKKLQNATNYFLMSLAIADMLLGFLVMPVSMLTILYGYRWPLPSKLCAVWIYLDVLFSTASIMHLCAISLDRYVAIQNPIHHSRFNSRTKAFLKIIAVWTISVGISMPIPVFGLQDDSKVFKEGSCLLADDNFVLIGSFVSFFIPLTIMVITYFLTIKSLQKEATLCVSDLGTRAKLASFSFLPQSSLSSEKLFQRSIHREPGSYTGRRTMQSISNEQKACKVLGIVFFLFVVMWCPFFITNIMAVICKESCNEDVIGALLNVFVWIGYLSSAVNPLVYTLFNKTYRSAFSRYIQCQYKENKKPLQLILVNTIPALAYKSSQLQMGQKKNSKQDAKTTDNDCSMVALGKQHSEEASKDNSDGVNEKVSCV

[4] = Metabolic stability in human liver microsomes assessed as compound metabolized at 1 uM after 15 mins; format: ADME, microsome; conditions: read-out: Drug metabolism
Procedure, shortened: (§1)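 Mouse (M) or human (H) liver microsomes incubated with compound at 1 μM; percent metabolized after 15 min.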

[5] = target: T2, Toll-like receptor 7 (Homo sapiens) (UniProt Q9NYK1); test: Agonist activity at TLR7 in human PBMC assessed as suppression of HCV replicon replication in human HuH7 luc/neo cells harboring RNA encoding bicistronic expression construct comprising wild type HCV type 1b NS3-NS5B regions exposed to conditioned media from compound treated PBMCs after 24 hrs by luciferase reporter gene assay; format: cell-based
T2 sequence (whole entry): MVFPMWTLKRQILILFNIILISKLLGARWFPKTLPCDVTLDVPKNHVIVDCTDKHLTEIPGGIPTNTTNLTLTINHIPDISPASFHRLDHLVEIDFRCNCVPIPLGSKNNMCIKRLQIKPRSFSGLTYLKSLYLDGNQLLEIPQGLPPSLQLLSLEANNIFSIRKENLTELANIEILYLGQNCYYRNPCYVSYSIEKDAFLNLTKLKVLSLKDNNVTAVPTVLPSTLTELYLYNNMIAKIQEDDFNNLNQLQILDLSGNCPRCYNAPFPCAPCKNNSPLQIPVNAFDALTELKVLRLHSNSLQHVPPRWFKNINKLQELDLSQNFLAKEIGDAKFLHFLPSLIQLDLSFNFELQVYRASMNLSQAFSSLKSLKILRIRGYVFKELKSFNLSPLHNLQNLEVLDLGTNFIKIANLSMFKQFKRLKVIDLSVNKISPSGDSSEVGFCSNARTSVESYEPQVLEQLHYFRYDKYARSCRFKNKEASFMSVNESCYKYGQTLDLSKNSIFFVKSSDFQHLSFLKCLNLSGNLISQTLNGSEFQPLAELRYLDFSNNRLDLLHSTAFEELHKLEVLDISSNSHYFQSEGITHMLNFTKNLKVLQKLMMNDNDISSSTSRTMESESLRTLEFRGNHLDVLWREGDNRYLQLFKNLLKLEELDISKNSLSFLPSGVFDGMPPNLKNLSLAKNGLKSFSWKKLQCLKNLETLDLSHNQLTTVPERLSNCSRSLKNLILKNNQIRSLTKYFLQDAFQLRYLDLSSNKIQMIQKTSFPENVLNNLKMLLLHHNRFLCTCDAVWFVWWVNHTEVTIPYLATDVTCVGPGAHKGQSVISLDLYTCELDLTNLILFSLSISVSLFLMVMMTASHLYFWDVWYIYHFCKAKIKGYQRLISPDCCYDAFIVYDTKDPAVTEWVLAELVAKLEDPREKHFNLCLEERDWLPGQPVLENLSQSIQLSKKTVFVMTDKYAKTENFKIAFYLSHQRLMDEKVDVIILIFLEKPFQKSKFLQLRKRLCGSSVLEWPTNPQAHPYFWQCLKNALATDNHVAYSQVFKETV
Procedure, shortened: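 Human PBMCs were incubated with compound. Their medium was then transferred onto an HCV replicon system, so the antiviral read-out reflects interferon and cytokines the PBMCs induced. Values are reported as lowest effective concentration (LEC), averaged when determined in two or more independent experiments.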

[6] = target: Alpha-1A adrenergic receptor; test: Inhibition of alpha-1A adrenergic receptor (unknown origin)
[7] = Cytotoxicity against HEK293 cells assessed as reduction in cell viability after 6 hrs by ATP lite assay; format: cell-based; conditions: human
[8] = target: Voltage-gated inwardly rectifying potassium channel KCNH2 (Homo sapiens, UniProt Q12809); test: Inhibition of radioligand binding to human ERG expressed in HEK293 cell membranes by scintillation counting method
Chain of Voltage-gated inwardly rectifying potassium channel KCNH2 (Q12809 whole entry): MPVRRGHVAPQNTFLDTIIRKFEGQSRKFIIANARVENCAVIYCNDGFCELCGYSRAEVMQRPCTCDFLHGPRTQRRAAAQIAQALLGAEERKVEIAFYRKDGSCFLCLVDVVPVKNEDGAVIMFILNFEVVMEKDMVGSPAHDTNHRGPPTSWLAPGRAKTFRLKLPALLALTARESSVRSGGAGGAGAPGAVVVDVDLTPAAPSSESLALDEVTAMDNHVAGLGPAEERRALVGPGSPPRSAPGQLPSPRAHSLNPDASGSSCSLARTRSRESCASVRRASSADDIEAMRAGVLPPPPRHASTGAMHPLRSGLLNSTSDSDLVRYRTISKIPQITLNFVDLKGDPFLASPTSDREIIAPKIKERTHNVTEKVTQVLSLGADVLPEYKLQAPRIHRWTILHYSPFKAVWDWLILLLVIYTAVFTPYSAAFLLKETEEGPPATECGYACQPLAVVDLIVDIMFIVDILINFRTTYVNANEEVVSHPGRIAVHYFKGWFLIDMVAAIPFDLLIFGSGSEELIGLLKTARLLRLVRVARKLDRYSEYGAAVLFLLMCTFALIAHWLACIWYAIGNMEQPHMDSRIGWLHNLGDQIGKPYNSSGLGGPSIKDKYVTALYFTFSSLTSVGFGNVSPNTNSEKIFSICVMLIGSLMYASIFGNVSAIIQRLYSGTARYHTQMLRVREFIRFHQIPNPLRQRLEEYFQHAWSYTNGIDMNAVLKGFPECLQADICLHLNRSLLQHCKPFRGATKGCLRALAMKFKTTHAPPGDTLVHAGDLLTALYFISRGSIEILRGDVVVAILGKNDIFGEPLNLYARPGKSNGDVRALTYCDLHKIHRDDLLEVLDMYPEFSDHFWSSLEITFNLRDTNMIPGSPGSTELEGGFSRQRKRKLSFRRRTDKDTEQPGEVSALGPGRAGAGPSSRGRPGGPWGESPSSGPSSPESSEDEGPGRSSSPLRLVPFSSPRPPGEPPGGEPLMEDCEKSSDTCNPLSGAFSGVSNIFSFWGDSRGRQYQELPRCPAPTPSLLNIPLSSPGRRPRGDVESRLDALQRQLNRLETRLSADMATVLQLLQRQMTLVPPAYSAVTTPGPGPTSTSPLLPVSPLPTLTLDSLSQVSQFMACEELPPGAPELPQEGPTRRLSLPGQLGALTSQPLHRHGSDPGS

[9] = target: Cytochrome P450 2D6 (Homo sapiens, UniProt P10635); test: Inhibition of CYP2D6 (unknown origin); format: ADME
Chain of Cytochrome P450 2D6 (P10635 whole entry): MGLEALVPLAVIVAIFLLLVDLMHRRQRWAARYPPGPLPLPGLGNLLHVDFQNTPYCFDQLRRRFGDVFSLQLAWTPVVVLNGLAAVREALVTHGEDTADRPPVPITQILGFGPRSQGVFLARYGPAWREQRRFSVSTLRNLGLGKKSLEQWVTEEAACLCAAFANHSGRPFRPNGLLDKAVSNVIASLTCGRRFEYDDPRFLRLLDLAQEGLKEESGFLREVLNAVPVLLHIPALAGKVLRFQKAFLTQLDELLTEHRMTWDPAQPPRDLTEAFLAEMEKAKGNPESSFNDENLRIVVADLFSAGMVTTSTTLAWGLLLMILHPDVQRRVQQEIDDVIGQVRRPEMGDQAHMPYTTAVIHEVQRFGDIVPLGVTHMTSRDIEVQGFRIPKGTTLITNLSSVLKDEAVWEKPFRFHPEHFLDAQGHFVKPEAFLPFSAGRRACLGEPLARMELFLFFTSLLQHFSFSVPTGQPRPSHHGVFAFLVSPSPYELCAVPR

[10] = target: T2, Toll-like receptor 7 (Homo sapiens); test: Agonist activity at human TLR7 expressed in HEK293 cells assessed as induction of receptor activation incubated for 6 hrs by NF-kappaB-luciferase reporter gene assay; format: cell-based
Procedure, shortened: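 HEK cell-based assay using a wild-type TLR7 expression vector; a parallel TLR8 vector construct served for selectivity. Results are expressed as lowest effective concentration (LEC), averaged over independent experiments where determined two or more times. A separate HEK 293 cytotoxicity (TOX) assay gave CC50 alongside.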

[11] = Metabolic stability in mouse liver microsomes assessed as compound metabolized at 1 uM after 15 mins; format: ADME, microsome; conditions: read-out: Drug metabolism; procedure, shortened: as §1

Chain of D(1A) dopamine receptor (P21728 whole entry): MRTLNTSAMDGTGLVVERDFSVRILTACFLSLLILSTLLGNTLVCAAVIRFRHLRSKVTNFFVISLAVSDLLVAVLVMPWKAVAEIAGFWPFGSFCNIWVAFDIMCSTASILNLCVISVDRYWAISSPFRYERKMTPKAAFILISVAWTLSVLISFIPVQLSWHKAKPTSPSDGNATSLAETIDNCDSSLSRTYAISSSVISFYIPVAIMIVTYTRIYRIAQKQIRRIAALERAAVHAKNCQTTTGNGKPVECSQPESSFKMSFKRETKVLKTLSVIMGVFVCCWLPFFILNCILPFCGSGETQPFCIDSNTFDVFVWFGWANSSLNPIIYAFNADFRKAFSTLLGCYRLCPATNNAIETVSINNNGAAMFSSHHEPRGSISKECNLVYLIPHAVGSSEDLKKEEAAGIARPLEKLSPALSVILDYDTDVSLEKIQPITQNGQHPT

SMILES: CCC[C@@H](CCO)Nc1nc(N)nc2cc(OC)ccc12
- IC50 [1]: 5750 nM
- MEC [2]: 0.13 µM
- IC50 [3]: 1780 nM
- metabolised at 0.25 h, 1 µM [4]: 35%
- MEC [5]: 0.5 µM
- IC50 [6]: 2340 nM
- CC50 at 6 h [7]: > 24000 nM
- IC50 [8]: > 10000 nM
- IC50 [9]: 600 nM
- MEC [10]: 0.2 µM
- metabolised at 0.25 h, 1 µM [11]: 65%

Source: ChEMBL document CHEMBL4130635, “2,4-Diaminoquinazolines as Dual Toll-like Receptor (TLR) 7/8 Modulators for the Treatment of Hepatitis B Virus” (J Med Chem, 2018)
